In publication PMC11316633 (European journal of medicinal chemistry, 2024):
Read-outs that look alike come from different tables or passages of the source.

Assays:
[1] = molecular target: CDK7/Cyclin H/MNAT1 (Homo sapiens, UniProt P50613); test: Adapta Eu kinase assay; type: biochemical
Outline: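 CDK7/Cyclin H/MNAT1 complex tested by an outside contract service in Adapta Eu format, with ATP at its Km concentration.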

[2] = molecular target: CDK7 (Homo sapiens, UniProt P50613); test: Immunoblot analysis of CDK7 degradation in Jurkat cells; type: cell-based; conditions: Jurkat cells, 16 h, Western blot
CDK7, sequence (P50613 2-346 limits assumed): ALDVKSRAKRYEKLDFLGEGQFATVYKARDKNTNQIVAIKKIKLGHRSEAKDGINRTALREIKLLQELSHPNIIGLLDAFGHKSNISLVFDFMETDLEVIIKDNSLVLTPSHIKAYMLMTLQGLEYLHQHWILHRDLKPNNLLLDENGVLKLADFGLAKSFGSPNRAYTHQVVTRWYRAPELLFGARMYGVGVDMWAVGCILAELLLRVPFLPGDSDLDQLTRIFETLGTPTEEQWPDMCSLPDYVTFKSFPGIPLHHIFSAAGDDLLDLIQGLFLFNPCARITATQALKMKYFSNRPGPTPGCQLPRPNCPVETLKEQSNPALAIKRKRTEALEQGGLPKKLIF
CDK7, sequence (P51946 whole entry partner): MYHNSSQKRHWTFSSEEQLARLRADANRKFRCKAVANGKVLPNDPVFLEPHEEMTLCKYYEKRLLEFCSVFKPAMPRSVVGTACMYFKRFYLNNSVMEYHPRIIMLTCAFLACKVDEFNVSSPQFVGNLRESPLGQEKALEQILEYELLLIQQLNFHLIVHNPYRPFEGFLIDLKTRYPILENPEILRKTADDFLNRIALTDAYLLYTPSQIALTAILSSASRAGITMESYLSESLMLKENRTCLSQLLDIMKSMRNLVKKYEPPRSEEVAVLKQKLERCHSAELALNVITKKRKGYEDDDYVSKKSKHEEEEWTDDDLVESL
CDK7, sequence (P51948 whole entry partner): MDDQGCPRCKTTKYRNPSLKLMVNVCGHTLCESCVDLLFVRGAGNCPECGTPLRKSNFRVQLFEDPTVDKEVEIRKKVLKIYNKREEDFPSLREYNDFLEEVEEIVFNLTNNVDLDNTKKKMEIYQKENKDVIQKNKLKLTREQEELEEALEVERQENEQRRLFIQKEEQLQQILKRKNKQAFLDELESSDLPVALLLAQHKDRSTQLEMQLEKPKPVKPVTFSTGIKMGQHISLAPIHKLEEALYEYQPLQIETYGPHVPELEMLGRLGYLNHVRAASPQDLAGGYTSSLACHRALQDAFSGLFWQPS
Outline: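 Jurkat cells received test compound at 0.1 or 1 μM for 16 h, 0.1 μM for 0.5–24 h, or a concentration series for 6 h. Other arms were pretreated 2 h with MG132, MLN-4924, parent CDK7 inhibitor or VHL ligand, or used VHL-knockout Jurkat (6 h). Blots: RIPA lysis, 4–20% SDS-PAGE, nitrocellulose, anti-CDK7 1:1000, β-actin 1:5000, IRDye secondaries. Mean ± SEM of three biological replicates.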

CDK7/Cyclin H/MNAT1, sequence (P50613 whole entry): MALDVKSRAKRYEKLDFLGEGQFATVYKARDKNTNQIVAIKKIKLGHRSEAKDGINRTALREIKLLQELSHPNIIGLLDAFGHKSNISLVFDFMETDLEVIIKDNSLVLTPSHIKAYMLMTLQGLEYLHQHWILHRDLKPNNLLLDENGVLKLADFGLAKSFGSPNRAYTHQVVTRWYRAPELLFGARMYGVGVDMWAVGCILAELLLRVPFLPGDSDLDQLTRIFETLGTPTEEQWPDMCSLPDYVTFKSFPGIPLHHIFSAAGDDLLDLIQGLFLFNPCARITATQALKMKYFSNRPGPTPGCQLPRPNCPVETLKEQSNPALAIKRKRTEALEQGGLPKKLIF
CDK7/Cyclin H/MNAT1, sequence (P51946 whole entry partner): as the sequence (P51946 whole entry partner) above
CDK7/Cyclin H/MNAT1, sequence (P51948 whole entry partner): as the sequence (P51948 whole entry partner) above

| Compound | IC50 [1] | CDK7 degradation (in words) ([2]; 1 μM) | other results |
| --- | --- | --- | --- |
| Cc1ncsc1-c1ccc([C@H](C)NC(=O)[C@@H]2C[C@@H](O)CN2C(=O)[C@@H](NC(=O)CCCCCc2ccc(C(=O)Nc3n[nH]c4c3CN(C(=O)N[C@H](CN(C)C)c3ccccc3)C4(C)C)cc2)C(C)(C)C)cc1 [Compound 18, N-((S)-2-(dimethylamino)-1-phenylethyl)-3-(4-(6-(((S)-1-((2S,4R)-4-hydroxy-2-(((S)-1-(4-(4-methylthiazol-5-yl)phenyl)ethyl)carbamoyl)pyrrolidin-1-yl)-3,3-dimethyl-1-oxobutan-2-yl)amino)-6-oxohexyl)benzamido)-6,6-dimethyl-4,6-dihydropyrrolo[3,4-c]pyrazole-5(1H)-carboxamide] | 20.3 nM |  | CDK7 degradation (in words) ([2]; 0.1 μM or 1 μM): slightly decreased degradation activity |
| CN(C)C[C@@H](NC(=O)N1Cc2c(NC(=O)c3ccc(C(=O)NCCCC#Cc4cccc5c4C(=O)N(C4CCC(=O)NC4=O)C5=O)cc3)n[nH]c2C1(C)C)c1ccccc1 (stereo partly drawn) [Compound 8, N1-(5-(((S)-2-(dimethylamino)-1-phenylethyl)carbamoyl)-6,6-dimethyl-1,4,5,6-tetrahydropyrrolo[3,4-c]pyrazol-3-yl)-N4-(5-(2-(2,6-dioxopiperidin-3-yl)-1,3-dioxoisoindolin-4-yl)pent-4-yn-1-yl)terephthalamide] | 6.9 nM |  |  |
| Cc1ncsc1-c1ccc([C@H](C)NC(=O)[C@@H]2C[C@@H](O)CN2C(=O)[C@@H](NC(=O)CCOCCOCCNC(=O)c2ccc(C(=O)Nc3n[nH]c4c3CN(C(=O)N[C@H](CN(C)C)c3ccccc3)C4(C)C)cc2)C(C)(C)C)cc1 [Compound 15, N1-(5-(((S)-2-(dimethylamino)-1-phenylethyl)carbamoyl)-6,6-dimethyl-1,4,5,6-tetrahydropyrrolo[3,4-c]pyrazol-3-yl)-N4-(2-(2-(3-(((S)-1-((2S,4R)-4-hydroxy-2-(((S)-1-(4-(4-methylthiazol-5-yl)phenyl)ethyl)carbamoyl)pyrrolidin-1-yl)-3,3-dimethyl-1-oxobutan-2-yl)amino)-3-oxopropoxy)ethoxy)ethyl)terephthalamide] | 7.6 nM |  |  |
| Cc1ncsc1-c1ccc(CNC(=O)C2CC(O)CN2C(=O)C(NC(=O)C2(F)CC2)C(C)(C)C)c(OCCOCCOCCNC(=O)c2ccc(C(=O)Nc3n[nH]c4c3CN(C(=O)N[C@H](CN(C)C)c3ccccc3)C4(C)C)cc2)c1 (stereo partly drawn) [Compound 21, N1-(5-(((S)-2-(dimethylamino)-1-phenylethyl)carbamoyl)-6,6-dimethyl-1,4,5,6-tetrahydropyrrolo[3,4-c]pyrazol-3-yl)-N4-(2-(2-(2-(2-((1-(2-(1-fluorocyclopropane-1-carboxamido)-3,3-dimethylbutanoyl)-4-hydroxypyrrolidine-2-carboxamido)methyl)-5-(4-methylthiazol-5-yl)phenoxy)ethoxy)ethoxy)ethyl)terephthalamide] | 13.4 nM | moderate reduction of CDK7 protein levels |  |
| CC(=O)N[C@H](C(=O)N1C[C@H](O)C[C@H]1C(=O)N[C@@H](C)c1ccc(-c2scnc2C(=O)NCCCCCNC(=O)c2ccc(C(=O)Nc3n[nH]c4c3CN(C(=O)N[C@H](CN(C)C)c3ccccc3)C4(C)C)cc2)cc1)C(C)(C)C [Compound 22, N1-(5-(5-(4-((S)-1-((2S,4R)-1-((S)-2-acetamido-3,3-dimethylbutanoyl)-4-hydroxypyrrolidine-2-carboxamido)ethyl)phenyl)thiazole-4-carboxamido)pentyl)-N4-(5-(((S)-2-(dimethylamino)-1-phenylethyl)carbamoyl)-6,6-dimethyl-1,4,5,6-tetrahydropyrrolo[3,4-c]pyrazol-3-yl)terephthalamide] |  | moderate reduction of CDK7 protein levels |  |
| Cc1ncsc1-c1ccc([C@H](C)NC(=O)[C@@H]2C[C@@H](O)CN2C(=O)[C@@H](NC(=O)CCCCCCCNC(=O)c2ccc(C(=O)Nc3n[nH]c4c3CN(C(=O)N[C@H](CN(C)C)c3ccccc3)C4(C)C)cc2)C(C)(C)C)cc1 [Compound 13, N1-(5-(((S)-2-(dimethylamino)-1-phenylethyl)carbamoyl)-6,6-dimethyl-1,4,5,6-tetrahydropyrrolo[3,4-c]pyrazol-3-yl)-N4-(8-(((S)-1-((2S,4R)-4-hydroxy-2-(((S)-1-(4-(4-methylthiazol-5-yl)phenyl)ethyl)carbamoyl)pyrrolidin-1-yl)-3,3-dimethyl-1-oxobutan-2-yl)amino)-8-oxooctyl)terephthalamide] | 7.8 nM |  | reduction in CDK7 protein ([2]; 0.1 μM or 1 μM): more than 80% |
| N1-(5-(((R)-2-(dimethylamino)-1-phenylethyl)carbamoyl)-6,6-dimethyl-1,4,5,6-tetrahydropyrrolo[3,4-c]pyrazol-3-yl)-N4-((S)-14-((2S,4R)-4-hydroxy-2-(((S)-1-(4-(4-methylthiazol-5-yl)phenyl)ethyl)carbamoyl)pyrrolidine-1-carbonyl)-15,15-dimethyl-12-oxo-3,6,9-trioxa-13-azahexadecyl)terephthalamide [Compound 16] |  |  | IC50 ([1]; read-out: IC50 (CDK7 binding affinity, Table 2), VHL-based compounds, Adapta Eu kinase assay, Km ATP): 13.7 nM |
| Cc1ncsc1-c1ccc([C@H](C)NC(=O)[C@@H]2C[C@@H](O)CN2C(=O)[C@@H](NC(=O)CCNC(=O)c2ccc(C(=O)Nc3n[nH]c4c3CN(C(=O)N[C@H](CN(C)C)c3ccccc3)C4(C)C)cc2)C(C)(C)C)cc1 [Compound 10, N1-(5-(((S)-2-(dimethylamino)-1-phenylethyl)carbamoyl)-6,6-dimethyl-1,4,5,6-tetrahydropyrrolo[3,4-c]pyrazol-3-yl)-N4-(3-(((S)-1-((2S,4R)-4-hydroxy-2-(((S)-1-(4-(4-methylthiazol-5-yl)phenyl)ethyl)carbamoyl)pyrrolidin-1-yl)-3,3-dimethyl-1-oxobutan-2-yl)amino)-3-oxopropyl)terephthalamide] |  | moderate degradation |  |
| Cc1ncsc1-c1ccc(CNC(=O)C2CC(O)CN2C(=O)C(NC(=O)C2(F)CC2)C(C)(C)C)c(OCCCCCCCCNC(=O)c2ccc(C(=O)Nc3n[nH]c4c3CN(C(=O)N[C@H](CN(C)C)c3ccccc3)C4(C)C)cc2)c1 (stereo partly drawn) [Compound 20, N1-(5-(((S)-2-(dimethylamino)-1-phenylethyl)carbamoyl)-6,6-dimethyl-1,4,5,6-tetrahydropyrrolo[3,4-c]pyrazol-3-yl)-N4-(8-(2-((1-(2-(1-fluorocyclopropane-1-carboxamido)-3,3-dimethylbutanoyl)-4-hydroxypyrrolidine-2-carboxamido)methyl)-5-(4-methylthiazol-5-yl)phenoxy)octyl)terephthalamide] | 12.1 nM | moderate reduction of CDK7 protein levels |  |
